According to article PMC8901509 (Clinical Drug Investigation, 2021):
Like-named read-outs stand apart in the source and are kept apart here.

Tests used:
[1] = Study 2: safety and tolerability; type: in vivo, human
Summary of the method: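 Healthy males, sitting, given a single oral 25 mg dose of [14C]-labelled plus unlabelled drug as a solution after an overnight fast. Safety from physical examination (AEs), safety laboratory parameters, 12-lead ECG and vital signs (pulse rate, blood pressure). Investigators graded severity and drug relatedness.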

[2] = tested on: glycine transporter-1 (GlyT1); conditions: human; dose-dependent; cited from earlier work
[3] = anticipated therapeutic dose range of 5–25 mg; cited from earlier work
[4] = type: in vivo; conditions: human, plasma, po, 25 mg, t½, oral 25 mg solution, gMean (gCV%)
Summary of the method: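 Healthy males, overnight fast (≥ 10 h), sitting; single oral 25 mg dose of [14C]-labelled/unlabelled mixture as 12.5 mL solution (2 mg/mL) with 240 mL water, planned 3.7 MBq; no food ≥ 4 h. Venous blood 5–8 mL per time point; plasma frozen ~−20 °C within 60 min. Cmax, AUC0–tz, AUC0–∞, tmax, t1/2 for parent, three metabolites and total radioactivity.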

[5] = multiple oral doses of itraconazole; cited from earlier work
[6] = type: in vivo, human; conditions: gMean dose-normalized maximum plasma concentration
Summary of the method: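 Healthy males, overnight fast (≥ 10 h); single oral 25 mg film-coated tablet with water, fasted ≥ 4.5 h; at 4 h, 15-min IV infusion of 30 µg (3 µg [14C]-labelled, 0.011 MBq, plus 27 µg unlabelled). Plasma sampled −2 to 168 h (unlabelled) or 3–168 h (labelled), stored ~−20 °C. Unlabelled drug by validated LC/MS, labelled by AMS. Dose-normalized gMean ratio via mixed-effects ANOVA, two-sided 90% CI.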

[7] = tested on: glycine transporter-1 (GlyT1); conditions: rat; dose-dependent; cited from earlier work
[8] = cited from earlier work
[9] = cited from earlier work; remark: listed apart in the source
[10] = Study 2: metabolite radioprofiling in plasma, urine and feces; type: in vivo, human
Summary of the method: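 Single oral 25 mg [14C]-labelled solution to healthy males. Plasma (to 168 h), urine and daily feces profiled by HPLC radiochromatography with fractionation and solid scintillation counting. Identification by LC/MS with accurate mass, positive and negative ion CID MS/MS; tentative unless matched to an authentic standard. Peaks < 20 cpm height below quantitation limit.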

[11] = Study 1: safety and tolerability; type: in vivo, human
Summary of the method: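 Healthy males given a single oral 25 mg tablet followed 4 h later by a 15-min IV [14C]-microtracer infusion. Medical surveillance for 24 h post-dose. AEs recorded continuously from screening to end-of-trial visit (Days 12–15). Assessment by physical examination, safety laboratory parameters, 12-lead ECG and vital signs (pulse rate, blood pressure).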

half-life [4]: ~50 h
Cmax,norm lower after oral administration versus IV dose [6]: approximately 80%
% of Dose Administrated; % of the radioactive dose ([10]; Average, feces radioprofiling): < 1%
Plasma (%AUC0-168h), % [14C]; % of total plasma radioactivity ([10]; Average, plasma radioprofiling): 41.0%
% of total radioactivity in feces ([10]; feces radioprofiling): < 1%
Structure (SMILES): C[C@@H](Oc1ccc(S(C)(=O)=O)cc1C(=O)N1C[C@@H]2C[C@]2(c2cc(C(F)(F)F)on2)C1)C(F)(F)F [BI 425809]
Total with on-treatment adverse events, % ([1]; 6 subjects): 83.3%
AEs considered severe or drug related by the investigators ([1]; study 2): none
SAEs, AEs leading to discontinuation, AEs of special interest ([1]; study 2): No SAEs
tolerability ([1]; study 2, single 25 mg dose): generally well tolerated
levels of glycine in cerebral spinal fluid (CSF) [2]: increased
tolerability [3]: generally well tolerated
gMean ratio of Cmax with co-administration of itraconazole [5]: 116.1%
levels of glycine in cerebral spinal fluid (CSF) [7]: increased
adjusted gMean ratio for AUC0–tz, tablet fasted vs. oral solution fasted ([8]; 25 mg tablet vs 25 mg solution): 80.5%
adjusted gMean ratio for Cmax, tablet fasted vs. oral solution fasted ([8]; 25 mg tablet vs 25 mg solution): 50.0%
adjusted gMean ratio AUC0–tz, high-fat/high-calorie meal versus 10-h fasted ([8]; 25 mg tablet): 125.9%
adjusted gMean ratio Cmax, high-fat/high-calorie meal versus 10-h fasted ([8]; 25 mg tablet): 142.1%
Biopharmaceutics Classification System class [9]: Class II
permeability [9]: high
participants reporting at least one treatment-emergent AE ([11]; of six participants): 50.0%
intensity of treatment-emergent AEs ([11]; study 1): mild intensity
serious AEs, AEs leading to discontinuation, AEs of special interest ([11]; study 1): no serious AEs reported
tolerability ([11]; study 1, oral 25 mg): generally well tolerated
